# Test results taken from ChEMBL document CHEMBL1157149, “Phosphonate-linked pyrrolo[2,1-c][1,4]benzodiazepine conjugates: synthesis, DNA-binding affinity and cytotoxicity” (2008).
# Active and inactive are the calls of the source. No cut-off for these calls is given here.
# Key:
# [1] = Cytotoxicity against human DWD cells after 48 hrs by SRB method
# [2] = tested on: DNA; assay: Binding affinity to calf thymus DNA assessed as change in thermal stability at pH 7.0 after 18 hrs by thermal denaturation assay; type: nucleic-acid assay; settings: Bos taurus
# How it was run: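 CT-DNA duplex at 100 µM (in phosphate) with ligand at 20 µM (1:5 ligand/DNA molar ratio) in 10 mM sodium phosphate, 1 mM EDTA, pH 7.00; compound added from concentrated MeOH solution. Incubated at 37 °C for 18 h. Absorbance at 260 nm followed while heating at 1 °C/min over 40–90 °C. Tm taken from dA260/dT derivative maxima; ΔTm relative to DNA alone.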
# [3] = tested on: MCF7; assay: Cytotoxicity against human MCF7 cells after 48 hrs by SRB method; settings: MCF7, 48 h
# [4] = tested on: SiHa; assay: Cytotoxicity against human SiHa cells after 48 hrs by SRB method
# [5] = tested on: KB; assay: Cytotoxicity against human KB cells after 48 hrs by SRB method
# [6] = target: T1, Type II restriction enzyme BamHI (Bacillus amyloliquefaciens) (UniProt P23940); assay: Inhibition of BamH1 assessed as inhibition of pBR322 DNA cleavage
# T1 sequence (whole entry): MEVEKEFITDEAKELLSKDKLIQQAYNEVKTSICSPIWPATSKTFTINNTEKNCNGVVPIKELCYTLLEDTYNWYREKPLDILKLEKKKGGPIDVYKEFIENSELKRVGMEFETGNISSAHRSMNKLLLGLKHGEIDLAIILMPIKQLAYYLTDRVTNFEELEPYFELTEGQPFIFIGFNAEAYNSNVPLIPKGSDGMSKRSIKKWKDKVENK
# How it was run: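 PBD stocks were 100 μM in DMSO. Plasmid pBR322 (500 ng, single BamHI site) was preincubated with compound in 16 μL for 16 h at 37 °C. BamHI (20 U) and its buffer were then added to 20 μL, and digestion ran 1 h at 37 °C. Cut and uncut forms were resolved on 1% agarose in TAE (80 V, 2 h) and stained with ethidium bromide.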
# [7] = tested on: COLO 205; assay: Cytotoxicity against human Colo205 cells after 48 hrs by SRB method; settings: COLO 205, 48 h
# [8] = Cytotoxicity against human GURAV cells after 48 hrs by SRB method
# [9] = tested on: A2780; assay: Cytotoxicity against human A2780 cells after 48 hrs by SRB method; settings: A2780, 48 h
# [10] = tested on: PC-3; assay: Cytotoxicity against human PC3 cells after 48 hrs by SRB method; settings: PC-3, 48 h
# [11] = tested on: HL-60; assay: Cytotoxicity against human HL60 cells after 48 hrs by SRB method; settings: HL-60, 48 h
# [12] = Cytotoxicity against human ovarian cancer cells after 24 hrs by SRB method; type: functional; settings: Cancer cell lines
# [13] = tested on: CCRF-CEM; assay: Cytotoxicity against human CCRF-CEM cells after 24 hrs by SRB method; type: functional
# [14] = tested on: SR; assay: Cytotoxicity against human SR cells after 24 hrs by SRB method; type: functional
# [15] = Cytotoxicity against human CNS cancer cells after 48 hrs by SRB method; settings: Cancer cell lines
# [16] = tested on: A549; assay: Cytotoxicity against human A549 cells after 48 hrs by SRB method; settings: A549, 48 h
# [17] = Cytotoxicity against human colon cancer cells after 24 hrs by SRB method; type: functional; settings: Cancer cell lines
# [18] = Cytotoxicity against human leukemia cells after 24 hrs by SRB method; type: functional; settings: Leukemia cell, read-out: pTGI (converted)
# [19] = Cytotoxicity against human renal cancer cells after 24 hrs by SRB method; type: functional; settings: Cancer cell lines
# [20] = tested on: CCRF-CEM; assay: Cytotoxicity against human CCRF-CEM cells after 48 hrs by SRB method; settings: read-out: pLC50 (the source's name) (converted)
# [21] = Cytotoxicity against human prostate cancer cells after 24 hrs by SRB method; type: functional; settings: Cancer cell lines
# [22] = tested on: MOLT-4; assay: Cytotoxicity against human MOLT4 cells after 24 hrs by SRB method; type: functional; settings: MOLT-4, 24 h
# [23] = tested on: K562; assay: Cytotoxicity against human K562 cells after 48 hrs by SRB method; settings: K562, 48 h
# [24] = Cytotoxicity against human melanoma cancer cells after 24 hrs by SRB method; type: functional; settings: Melanoma cell
# [25] = Cytotoxicity against human breast cancer cells after 24 hrs by SRB method; type: functional; settings: Cancer cell lines
# [26] = Cytotoxicity against human lung cancer cells after 24 hrs by SRB method; type: functional; settings: Cancer cell lines
# [27] = Cytotoxicity against human leukemia cells after 48 hrs by SRB method; settings: Leukemia cell
# [28] = tested on: RPMI-8226; assay: Cytotoxicity against human RPMI8226 cells after 24 hrs by SRB method; type: functional; settings: RPMI-8226, 24 h
# [29] = read-out: pLC50 (the source's name) (converted)
smiles,measurement,setting,value
CCOP(=O)(CCCOc1cc2c(cc1OC)C(=O)N1CCC[C@H]1C=N2)OCC,GI50,[1],2.2 µM
same,ΔTm,[2],4.5 °C
same,GI50,[3],2.02 µM
same,GI50,[4],2.1 µM
same,GI50,[5],2.11 µM
CCOP(=O)(CCN1CCN(CCCOc2cc3c(cc2OC)C(=O)N2CCC[C@H]2C=N3)CC1)OCC,ΔTm,[2],9 °C
same,Activity,[6],Active
COc1cc2c(cc1O)N=C[C@@H]1CCCN1C2=O,ΔTm,[2],0.7 °C
CCOP(=O)(CCCN1CCN(CCCCCOc2cc3c(cc2OC)C(=O)N2CCC[C@H]2C=N3)CC1)OCC,GI50,[1],0.18 µM
same,ΔTm,[2],10 °C
same,Activity,[6],Active
same,GI50,[7],2.39 µM
same,GI50,[8],2.18 µM
same,GI50,[9],2.02 µM
same,GI50,[3],2.21 µM
same,GI50,[4],2.46 µM
same,GI50,[10],30.5 µM
COc1cc2c(cc1OCCCN1CCN(C)CC1)N=C[C@@H]1CCCN1C2=O,ΔTm,[2],6.9 °C
COc1cccc2c1C(=O)c1c(O)c3c(c(O)c1C2=O)C[C@@](O)(C(=O)CO)C[C@@H]3O[C@H]1C[C@H](N)[C@H](O)[C@H](C)O1 [DOXORUBICIN],GI50,[1],0.11 µM
same,GI50,[7],0.14 µM
same,GI50,[8],0.17 µM
same,GI50,[9],0.17 µM
same,GI50,[3],0.18 µM
same,GI50,[4],0.18 µM
same,GI50,[5],0.17 µM
CCOP(=O)(CCCN1CCN(CCCCOc2cc3c(cc2OC)C(=O)N2CCC[C@H]2C=N3)CC1)OCC,ΔTm,[2],7.1 °C
CCOP(=O)(CCCN1CCN(CCCOc2cc3c(cc2OC)C(=O)N2CCC[C@H]2C=N3)CC1)OCC,ΔTm,[2],9.9 °C
same,Activity,[6],Active
CCOP(=O)(CCN1CCN(CCCCCOc2cc3c(cc2OC)C(=O)N2CCC[C@H]2C=N3)CC1)OCC,GI50,[11],1.82 µM
same,CC50,[11]; [29],> 100 µM
same,TGI,[11]; read-out: pTGI (converted),8.32 µM
same,GI50,[12],13.8 µM
same,CC50,[12]; [29],100 µM
same,TGI,[12]; read-out: pTGI (converted),55 µM
same,GI50,[13],1.91 µM
same,ΔTm,[2],7.2 °C
same,GI50,[14],1.38 µM
same,CC50,[14]; [29],30.9 µM
same,TGI,[14]; read-out: pTGI (converted),4.27 µM
same,GI50,[15],3.02 µM
same,CC50,[15]; [29],89.1 µM
same,TGI,[15]; read-out: pTGI (converted),30.2 µM
same,Activity,[6],Active
same,GI50,[16],2.64 µM
same,GI50,[17],10 µM
same,CC50,[17]; [29],93.3 µM
same,TGI,[17]; read-out: pTGI (converted),46.8 µM
same,TGI,[18],12.3 µM
same,GI50,[7],1.87 µM
same,GI50,[8],0.17 µM
same,GI50,[9],0.17 µM
same,GI50,[19],9.77 µM
same,CC50,[19]; [29],95.5 µM
same,TGI,[19]; read-out: pTGI (converted),53.7 µM
same,CC50,[20],> 100 µM
same,GI50,[21],17.8 µM
same,CC50,[21]; [29],100 µM
same,TGI,[21]; read-out: pTGI (converted),63.1 µM
same,GI50,[22],2.14 µM
same,CC50,[22]; [29],> 100 µM
same,TGI,[22]; read-out: pTGI (converted),6.31 µM
same,GI50,[23],2.34 µM
same,CC50,[23]; [29],> 100 µM
same,TGI,[23]; read-out: pTGI,> 100 µM
same,GI50,[24],7.76 µM
same,CC50,[24]; [29],81.3 µM
same,TGI,[24]; read-out: pTGI (converted),30.2 µM
same,GI50,[3],2.01 µM
same,GI50,[4],0.21 µM
same,GI50,[25],5.62 µM
same,CC50,[25]; [29],95.5 µM
same,TGI,[25]; read-out: pTGI (converted),33.1 µM
same,GI50,[5],1.92 µM
same,GI50,[26],10 µM
same,CC50,[26]; [29],100 µM
same,TGI,[26]; read-out: pTGI (converted),45.7 µM
same,GI50,[27],1.95 µM
same,CC50,[27]; [29],100 µM
same,GI50,[10],1.98 µM
same,GI50,[28],2.29 µM
same,CC50,[28]; [29],> 100 µM
